Measured values taken from paper PMC4929832 (Nature, 2016).

Key:
[1] = target: CK1-EPSILON (Homo sapiens, UniProt P49674); test: kinase panel; type: biochemical
[2] = target: FMS (Homo sapiens, UniProt P07333); test: kinase panel; type: biochemical
[3] = target: PAK4 (Homo sapiens, UniProt O96013); test: kinase panel; type: biochemical
[4] = target: MAPK1 (Homo sapiens, UniProt P28482); test: kinase panel; type: biochemical
[5] = target: CK1-GAMMA3 (Homo sapiens, UniProt Q9Y6M4); test: kinase panel; type: biochemical
CK1-GAMMA3, sequence (Q9Y6M4 whole entry): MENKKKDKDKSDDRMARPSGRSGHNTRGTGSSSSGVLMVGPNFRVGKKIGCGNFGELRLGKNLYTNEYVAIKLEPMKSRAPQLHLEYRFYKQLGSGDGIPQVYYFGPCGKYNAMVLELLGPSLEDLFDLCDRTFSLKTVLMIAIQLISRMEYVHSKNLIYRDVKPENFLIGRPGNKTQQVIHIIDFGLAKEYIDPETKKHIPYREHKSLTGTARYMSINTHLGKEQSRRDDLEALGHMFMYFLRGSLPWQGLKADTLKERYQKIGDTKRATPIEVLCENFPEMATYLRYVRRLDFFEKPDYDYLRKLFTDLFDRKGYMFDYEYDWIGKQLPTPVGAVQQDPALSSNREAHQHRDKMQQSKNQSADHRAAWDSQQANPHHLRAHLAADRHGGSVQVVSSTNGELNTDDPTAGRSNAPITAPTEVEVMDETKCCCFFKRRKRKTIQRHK

[6] = target: PASK (Homo sapiens, UniProt Q96RG2); test: kinase panel; type: biochemical
[7] = target: ALK2 (Homo sapiens, UniProt Q04771); test: kinase panel; type: biochemical
[8] = target: GRK5 (Homo sapiens, UniProt P34947); test: kinase panel; type: biochemical
[9] = target: PDGFR-BETA (Homo sapiens, UniProt P09619); test: kinase panel; type: biochemical
[10] = target: RSK3 (Homo sapiens, UniProt Q15349); test: kinase panel; type: biochemical
[11] = target: RSK4 (Homo sapiens, UniProt Q9UK32); test: kinase panel; type: biochemical
[12] = target: PI3K-ALPHA (Homo sapiens, UniProt P42336); test: kinase panel; type: biochemical
[13] = target: ARK5 (Homo sapiens, UniProt O60285); test: kinase panel; type: biochemical
[14] = target: DAPK1 (Homo sapiens, UniProt P53355); test: kinase panel; type: biochemical
[15] = target: HIPK2 (Homo sapiens, UniProt Q9H2X6); test: kinase panel; type: biochemical
[16] = target: AURORA-C (Homo sapiens, UniProt Q9UQB9); test: kinase panel; type: biochemical
[17] = target: DDR2 (Homo sapiens, UniProt Q16832); test: kinase panel; type: biochemical
DDR2, sequence (Q16832 22-855): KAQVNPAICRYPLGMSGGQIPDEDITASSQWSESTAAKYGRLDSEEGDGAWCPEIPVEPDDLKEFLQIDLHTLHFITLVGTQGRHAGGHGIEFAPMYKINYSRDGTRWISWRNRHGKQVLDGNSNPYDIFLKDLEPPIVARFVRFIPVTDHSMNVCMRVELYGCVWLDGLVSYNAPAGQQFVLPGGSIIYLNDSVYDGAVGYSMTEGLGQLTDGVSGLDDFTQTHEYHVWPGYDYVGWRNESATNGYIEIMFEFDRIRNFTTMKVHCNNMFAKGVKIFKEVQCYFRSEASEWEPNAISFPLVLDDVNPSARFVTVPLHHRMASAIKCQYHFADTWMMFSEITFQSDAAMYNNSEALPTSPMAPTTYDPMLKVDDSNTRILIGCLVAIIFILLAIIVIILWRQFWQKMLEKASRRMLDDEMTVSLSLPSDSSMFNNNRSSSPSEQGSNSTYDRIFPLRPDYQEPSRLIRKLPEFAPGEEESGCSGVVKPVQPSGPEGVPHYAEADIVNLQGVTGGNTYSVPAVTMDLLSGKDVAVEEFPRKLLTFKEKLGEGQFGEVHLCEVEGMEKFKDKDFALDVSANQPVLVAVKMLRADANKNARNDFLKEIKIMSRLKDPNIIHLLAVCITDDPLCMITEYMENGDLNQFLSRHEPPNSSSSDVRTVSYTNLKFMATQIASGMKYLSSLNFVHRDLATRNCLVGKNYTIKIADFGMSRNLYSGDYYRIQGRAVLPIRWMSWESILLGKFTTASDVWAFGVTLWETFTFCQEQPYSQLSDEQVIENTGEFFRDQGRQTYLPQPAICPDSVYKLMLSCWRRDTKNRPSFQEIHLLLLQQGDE

[18] = target: MRCK-BETA (Homo sapiens, UniProt Q9Y5S2); test: kinase panel; type: biochemical
[19] = target: INSR (Homo sapiens, UniProt P06213); test: kinase panel; type: biochemical
INSR, sequence (P06213 28-1382): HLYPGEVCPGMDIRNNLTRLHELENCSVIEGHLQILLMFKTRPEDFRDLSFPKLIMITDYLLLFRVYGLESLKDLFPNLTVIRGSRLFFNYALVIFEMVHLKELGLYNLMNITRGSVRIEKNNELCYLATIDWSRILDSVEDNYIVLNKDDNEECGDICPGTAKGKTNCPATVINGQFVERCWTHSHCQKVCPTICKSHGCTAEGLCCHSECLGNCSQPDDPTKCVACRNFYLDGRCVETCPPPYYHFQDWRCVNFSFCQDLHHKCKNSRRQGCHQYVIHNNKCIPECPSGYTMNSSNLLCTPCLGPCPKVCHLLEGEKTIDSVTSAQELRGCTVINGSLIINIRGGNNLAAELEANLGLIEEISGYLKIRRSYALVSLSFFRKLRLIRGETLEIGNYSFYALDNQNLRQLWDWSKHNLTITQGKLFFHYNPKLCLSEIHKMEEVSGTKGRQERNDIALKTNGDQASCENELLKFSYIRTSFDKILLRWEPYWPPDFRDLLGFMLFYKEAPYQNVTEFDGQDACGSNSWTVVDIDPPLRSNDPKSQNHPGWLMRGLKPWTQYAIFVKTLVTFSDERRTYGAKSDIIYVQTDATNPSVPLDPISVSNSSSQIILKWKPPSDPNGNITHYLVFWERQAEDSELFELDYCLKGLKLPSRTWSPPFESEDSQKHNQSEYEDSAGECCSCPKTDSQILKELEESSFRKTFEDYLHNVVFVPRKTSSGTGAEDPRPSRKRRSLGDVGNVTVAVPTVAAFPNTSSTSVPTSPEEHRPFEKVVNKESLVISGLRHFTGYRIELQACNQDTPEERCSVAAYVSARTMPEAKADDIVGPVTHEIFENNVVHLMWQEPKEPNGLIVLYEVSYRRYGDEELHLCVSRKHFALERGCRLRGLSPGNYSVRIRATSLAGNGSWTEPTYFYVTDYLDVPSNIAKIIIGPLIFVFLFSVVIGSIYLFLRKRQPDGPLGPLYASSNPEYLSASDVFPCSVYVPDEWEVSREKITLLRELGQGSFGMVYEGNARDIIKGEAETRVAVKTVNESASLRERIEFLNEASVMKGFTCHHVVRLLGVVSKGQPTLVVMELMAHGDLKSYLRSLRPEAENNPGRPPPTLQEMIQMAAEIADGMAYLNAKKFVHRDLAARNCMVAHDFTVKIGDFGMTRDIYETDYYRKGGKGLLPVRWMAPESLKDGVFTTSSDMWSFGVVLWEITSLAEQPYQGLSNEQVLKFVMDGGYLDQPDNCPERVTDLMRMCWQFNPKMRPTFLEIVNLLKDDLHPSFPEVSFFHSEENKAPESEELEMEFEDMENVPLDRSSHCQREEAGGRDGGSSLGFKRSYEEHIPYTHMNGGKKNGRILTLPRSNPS

[20] = target: PKC-ALPHA (Homo sapiens, UniProt P17252); test: kinase panel; type: biochemical
[21] = target: EPH-A1 (Homo sapiens, UniProt P21709); test: kinase panel; type: biochemical
[22] = target: BTK (Homo sapiens, UniProt Q06187); test: kinase panel; type: biochemical
[23] = target: MST3 (Homo sapiens, UniProt Q9Y6E0); test: kinase panel; type: biochemical
[24] = target: TAK1-TAB1 (Homo sapiens, UniProt O43318); test: kinase panel; type: biochemical
[25] = target: PKC-THETA (Homo sapiens, UniProt Q04759); test: kinase panel; type: biochemical
[26] = target: TEC (Homo sapiens, UniProt P42680); test: kinase panel; type: biochemical
TEC, sequence (P42680 whole entry): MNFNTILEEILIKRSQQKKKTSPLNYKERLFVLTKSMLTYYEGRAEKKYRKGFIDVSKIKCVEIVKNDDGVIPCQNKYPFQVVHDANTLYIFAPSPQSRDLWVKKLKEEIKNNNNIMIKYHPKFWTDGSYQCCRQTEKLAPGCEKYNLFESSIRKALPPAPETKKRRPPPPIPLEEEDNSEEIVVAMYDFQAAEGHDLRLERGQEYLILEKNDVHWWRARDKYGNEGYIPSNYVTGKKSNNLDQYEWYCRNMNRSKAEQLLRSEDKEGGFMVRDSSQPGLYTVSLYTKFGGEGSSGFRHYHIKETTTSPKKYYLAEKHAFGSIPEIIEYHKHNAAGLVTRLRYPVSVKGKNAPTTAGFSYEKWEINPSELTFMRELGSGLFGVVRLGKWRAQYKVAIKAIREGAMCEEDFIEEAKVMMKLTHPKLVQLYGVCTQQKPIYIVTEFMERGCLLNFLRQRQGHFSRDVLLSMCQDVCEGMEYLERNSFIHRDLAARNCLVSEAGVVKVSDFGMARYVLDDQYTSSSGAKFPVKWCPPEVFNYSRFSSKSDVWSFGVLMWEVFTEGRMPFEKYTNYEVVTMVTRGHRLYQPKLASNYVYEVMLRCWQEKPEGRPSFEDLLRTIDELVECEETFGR

[27] = target: TIE2 (Homo sapiens, UniProt Q02763); test: kinase panel; type: biochemical
[28] = target: PLK3 (Homo sapiens, UniProt Q9H4B4); test: kinase panel; type: biochemical
[29] = target: TNK1 (Homo sapiens, UniProt Q13470); test: kinase panel; type: biochemical
[30] = target: CDK2-CYCLINE (Homo sapiens, UniProt P24941); test: kinase panel; type: biochemical
[31] = target: NEK9 (Homo sapiens, UniProt Q8TD19); test: kinase panel; type: biochemical
[32] = target: CDK5 (Homo sapiens, UniProt Q00535); test: kinase panel; type: biochemical
[33] = target: FGFR1 (Homo sapiens, UniProt P11362); test: kinase panel; type: biochemical
[34] = target: FGR (Homo sapiens, UniProt P09769); test: kinase panel; type: biochemical
[35] = target: P70S6K2 (Homo sapiens, UniProt Q9UBS0); test: kinase panel; type: biochemical
P70S6K2, sequence (Q9UBS0 whole entry): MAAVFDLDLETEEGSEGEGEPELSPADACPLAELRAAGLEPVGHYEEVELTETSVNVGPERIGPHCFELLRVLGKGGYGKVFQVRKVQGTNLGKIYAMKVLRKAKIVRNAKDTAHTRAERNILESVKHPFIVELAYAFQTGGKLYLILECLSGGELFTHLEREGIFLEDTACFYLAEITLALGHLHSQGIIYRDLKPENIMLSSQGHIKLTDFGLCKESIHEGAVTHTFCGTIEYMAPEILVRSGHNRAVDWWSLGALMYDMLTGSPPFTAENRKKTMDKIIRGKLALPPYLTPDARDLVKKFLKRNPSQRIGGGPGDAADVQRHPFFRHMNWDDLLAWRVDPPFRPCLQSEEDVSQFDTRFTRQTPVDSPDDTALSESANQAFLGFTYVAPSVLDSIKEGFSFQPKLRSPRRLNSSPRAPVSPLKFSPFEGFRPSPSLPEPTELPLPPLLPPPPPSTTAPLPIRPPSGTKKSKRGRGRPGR

[36] = target: TYK2 (Homo sapiens, UniProt P29597); test: kinase panel; type: biochemical
[37] = target: RIPK2 (Homo sapiens, UniProt O43353); test: kinase panel; type: biochemical
[38] = target: Muscarinic M2 (Homo sapiens, UniProt P08172); test: Muscarinic M2 calcium flux assay with ATP priming; type: cell-based
Muscarinic M2, sequence (P08172 whole entry): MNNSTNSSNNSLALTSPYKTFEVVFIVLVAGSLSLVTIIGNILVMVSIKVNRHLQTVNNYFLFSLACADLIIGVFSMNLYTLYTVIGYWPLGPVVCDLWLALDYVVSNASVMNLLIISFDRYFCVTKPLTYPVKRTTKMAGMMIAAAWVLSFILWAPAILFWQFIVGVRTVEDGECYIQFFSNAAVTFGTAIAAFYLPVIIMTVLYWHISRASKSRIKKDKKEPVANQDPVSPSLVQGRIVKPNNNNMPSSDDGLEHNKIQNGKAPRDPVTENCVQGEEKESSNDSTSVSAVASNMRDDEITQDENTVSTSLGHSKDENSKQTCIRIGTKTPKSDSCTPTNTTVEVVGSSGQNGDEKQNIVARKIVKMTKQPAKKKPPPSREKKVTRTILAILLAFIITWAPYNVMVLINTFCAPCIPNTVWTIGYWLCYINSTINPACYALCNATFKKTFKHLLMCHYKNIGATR

[39] = test system: Nicotinic (CNS) Receptor; test: Nicotinic; type: binding; details: human IMR32 cells
[40] = target: PPARgamma Receptor (Homo sapiens, UniProt P37231); test: PPARgamma Receptor agonist assay; type: cell-based
[41] = test system: H3255 cells; test: Proliferation assay; type: cell-based
In short: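 Cells were maintained in 10% FBS/RPMI with penicillin/streptomycin and plated at 500 cells/well in 10% FBS RPMI. Serially diluted test compound was pin-transferred. Viability was read after 3 days by CellTiter-Glo luminescence and normalized to 0.1% DMSO-treated cells and empty wells. EC50 was obtained by non-linear regression curve fitting.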

[42] = Mouse pharmacokinetic studies; type: in vivo; details: 20 mg/kg

CK1-EPSILON, sequence (P49674 whole entry): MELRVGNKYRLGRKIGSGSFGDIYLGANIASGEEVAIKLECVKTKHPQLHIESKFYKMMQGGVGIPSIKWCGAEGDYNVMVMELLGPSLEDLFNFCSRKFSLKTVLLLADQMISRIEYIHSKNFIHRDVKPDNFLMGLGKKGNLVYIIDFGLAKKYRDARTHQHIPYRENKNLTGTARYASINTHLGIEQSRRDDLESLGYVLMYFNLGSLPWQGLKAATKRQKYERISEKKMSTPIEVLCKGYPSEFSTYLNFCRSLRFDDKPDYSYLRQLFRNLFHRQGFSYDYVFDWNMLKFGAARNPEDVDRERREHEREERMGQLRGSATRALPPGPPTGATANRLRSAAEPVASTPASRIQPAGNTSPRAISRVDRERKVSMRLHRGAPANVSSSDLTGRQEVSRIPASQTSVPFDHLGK
MAPK1, sequence (P28482 whole entry): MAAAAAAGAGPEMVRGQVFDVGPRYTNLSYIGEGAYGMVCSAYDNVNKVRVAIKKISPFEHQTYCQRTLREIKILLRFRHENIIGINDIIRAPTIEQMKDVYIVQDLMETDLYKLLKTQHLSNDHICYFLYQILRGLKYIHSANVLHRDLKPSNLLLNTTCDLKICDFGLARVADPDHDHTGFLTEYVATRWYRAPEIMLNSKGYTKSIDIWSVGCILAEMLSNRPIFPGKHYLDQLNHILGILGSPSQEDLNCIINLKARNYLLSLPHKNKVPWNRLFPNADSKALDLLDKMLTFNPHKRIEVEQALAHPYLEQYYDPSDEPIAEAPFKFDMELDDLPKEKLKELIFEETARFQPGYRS

In the case of `O=C(Nc1nccs1)C(c1cc(F)ccc1O)N1Cc2ccccc2C1=O` (centres unmarked) [EAI045, 2-(5-fluoro-2-hydroxyphenyl)-2-(1-oxo-2,3-dihydro-1H-isoindol-2-yl)-N-(1,3-thiazol-2-yl)acetamide], the inhibition at 1 µM [1] is reported as 0%, the inhibition at 1 µM [2] is reported as 0% and the inhibition at 1 µM [3] is reported as 0%. The inhibition at 1 µM [4] was 0%, the inhibition at 1 µM [5] was 6% and the inhibition at 1 µM [6] was 1%. The inhibition at 1 µM [7] was 0%, the inhibition at 1 µM [8] was 0% and the inhibition at 1 µM [9] was 4%. The inhibition at 1 µM [10] was 0%, the inhibition at 1 µM [11] was 0% and the inhibition at 1 µM [12] was 0%. The inhibition at 1 µM [13] was 0%, the inhibition at 1 µM [14] was 0% and the inhibition at 1 µM [15] was 2%. It also gave an inhibition at 1 µM [16] of 0%, an inhibition at 1 µM [17] of 4% and an inhibition at 1 µM [18] of 0%. For the same compound, the inhibition at 1 µM [19] was 0%, the inhibition at 1 µM [20] was 0% and the inhibition at 1 µM [21] was 0%. It also gave an inhibition at 1 µM [22] of 0%, an inhibition at 1 µM [23] of 0% and an inhibition at 1 µM [24] of 0%. It also gave an inhibition at 1 µM [25] of 0%, an inhibition at 1 µM [26] of 4% and an inhibition at 1 µM [27] of 0%. For the same compound, the inhibition at 1 µM [28] was 5%, the inhibition at 1 µM [29] was 0% and the inhibition at 1 µM [30] was 0%. It also gave an inhibition at 1 µM [31] of 0%, an inhibition at 1 µM [32] of 0% and an inhibition at 1 µM [33] of 5%. For the same compound, the inhibition at 1 µM [34] was 0%, the inhibition at 1 µM [35] was 0% and the inhibition at 1 µM [36] was 0%. For the same compound, the inhibition at 1 µM [37] was 0%, the IC50 [38] was over 30 µM and the IC50 [39] was over 30 µM. The IC50 [40] was over 30 µM, the anti-proliferative effect ([41]; H3255, concentrations as high as 10 μM) was “no anti-proliferative effect” and the EC50 ([41]; Homo sapiens, NCI-H3255, 72 h, read-out: EC50 Proliferation) was over 10 µM. The maximal plasma concentration [42] was 0.57 µM and the half-life ([42]; plasma, oral) was 129 min.
